Experimental data from ChEMBL document CHEMBL1124366, “Synthesis and biological properties of N63-carboxamides of teicoplanin antibiotics. Structure-activity relationships” (J Med Chem, 1989).
Converted amounts (≈) assume the structure as drawn.

Assays:
Format in all cases: functional
[1] = test system: Streptococcus pneumoniae; assay: In vitro minimum inhibitory concentration against Streptococcus pneumoniae UC41
[2] = test system: Escherichia coli; assay: In vitro minimum inhibitory concentration against Escherichia coli SKF 12140
[3] = test system: Proteus vulgaris; assay: In vitro minimum inhibitory concentration against Proteus vulgaris X 19 ATCC 881
[4] = test system: Streptococcus pyogenes; assay: Subcutaneously administration into mice infected with Streptococcus pyogenes C 203; conditions: sc
Summary of the method: (§1)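 Mice (five per treatment group, five groups) infected intraperitoneally with about 10⁵ cells of Strep. pyogenes C 203, about 100× the LD50. ED50 (mg/kg) was calculated from the percentage of mice surviving at each dose on day 7.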

[5] = test system: Streptococcus pyogenes; assay: In vitro minimum inhibitory concentration against Streptococcus pyogenes C 203
[6] = test system: Pseudomonas aeruginosa; assay: In vitro minimum inhibitory concentration against Pseudomonas aeruginosa ATCC 10145
[7] = test system: Staphylococcus aureus; assay: In vitro minimum inhibitory concentration against Staphylococcus aureus Tour
[8] = test system: Enterococcus faecalis; assay: In vitro minimum inhibitory concentration against Streptococcus faecalis ATCC 7080
[9] = test system: Staphylococcus epidermidis; assay: In vitro minimum inhibitory concentration against Staphylococcus epidermis ATCC 12228
[10] = test system: Staphylococcus haemolyticus; assay: In vitro minimum inhibitory concentration against Staphylococcus hemolyticus 602 cell line; conditions: strain 602
[11] = test system: Streptococcus pyogenes; assay: In vivo effective dose given perorally to mice infected with Streptococcus pyogenes C 203; conditions: po; summary of the method: as §1

SMILES | MIC [1] | MIC [2] | MIC [3] | ED50 [4] | MIC [5] | MIC [6] | MIC [7] | MIC [8] | MIC [9] | MIC [10] | ED50 [11]
N[C@H]1C(=O)N[C@@H]2Cc3ccc(c(Cl)c3)Oc3cc4cc(c3O)Oc3ccc(cc3Cl)[C@@H](O)[C@@H]3NC(=O)[C@H](NC(=O)[C@@H]4NC(=O)[C@@H](NC2=O)c2cc(O)cc(c2)Oc2cc1ccc2O)c1ccc(O)c(c1)-c1c(O)cc(O)cc1[C@@H](C(=O)NCCN1CCOCC1)NC3=O | 0.12 µg/mL (≈ 0.0915 µM) | 16 µg/mL (≈ 12.2 µM) | 128 µg/mL (≈ 97.6 µM) | 2.2 mg/kg | 0.12 µg/mL (≈ 0.0915 µM) | 64 µg/mL (≈ 48.8 µM) | 0.06 µg/mL (≈ 0.0458 µM) | 0.12 µg/mL (≈ 0.0915 µM) | 0.016 µg/mL (≈ 0.0122 µM) | – | –
N[C@H]1C(=O)N[C@@H]2Cc3ccc(c(Cl)c3)Oc3cc4cc(c3O)Oc3ccc(cc3Cl)[C@@H](O)[C@@H]3NC(=O)[C@H](NC(=O)[C@@H]4NC(=O)[C@@H](NC2=O)c2cc(O)cc(c2)Oc2cc1ccc2O)c1ccc(O)c(c1)-c1c(O)cc(O)cc1[C@@H](C(=O)N1CCOCC1)NC3=O | 0.12 µg/mL (≈ 0.0946 µM) | 16 µg/mL (≈ 12.6 µM) | 64 µg/mL (≈ 50.5 µM) | 1.02 mg/kg | 0.12 µg/mL (≈ 0.0946 µM) | 64 µg/mL (≈ 50.5 µM) | 0.06 µg/mL (≈ 0.0473 µM) | 0.12 µg/mL (≈ 0.0946 µM) | 0.016 µg/mL (≈ 0.0126 µM) | – | –
N[C@H]1C(=O)N[C@@H]2Cc3ccc(c(Cl)c3)Oc3cc4cc(c3O)Oc3ccc(cc3Cl)[C@@H](O)[C@@H]3NC(=O)[C@H](NC(=O)[C@@H]4NC(=O)[C@@H](NC2=O)c2cc(O)cc(c2)Oc2cc1ccc2O)c1ccc(O)c(c1)-c1c(O)cc(O)cc1[C@@H](C(=O)NCCN1CCCC1)NC3=O | 0.12 µg/mL (≈ 0.0927 µM) | 8 µg/mL (≈ 6.18 µM) | 64 µg/mL (≈ 49.4 µM) | 1.6 mg/kg | 0.06 µg/mL (≈ 0.0463 µM) | 64 µg/mL (≈ 49.4 µM) | 0.06 µg/mL (≈ 0.0463 µM) | 0.12 µg/mL (≈ 0.0927 µM) | 0.016 µg/mL (≈ 0.0124 µM) | – | –
CCNCCCNC(=O)[C@H]1NC(=O)[C@H]2NC(=O)[C@H](NC(=O)[C@@H]3NC(=O)[C@H]4NC(=O)[C@@H](Cc5ccc(c(Cl)c5)Oc5cc3cc(c5O[C@@H]3O[C@@H](CO)[C@@H](O)[C@H](O)[C@@H]3NC(=O)CCCCCCC(C)C)Oc3ccc(cc3Cl)[C@H]2O[C@@H]2O[C@@H](CO)[C@@H](O)[C@H](O)[C@@H]2NC(C)=O)NC(=O)[C@H](N)c2ccc(O)c(c2)Oc2cc(O)cc4c2)c2ccc(O)c(c2)-c2c(O[C@H]3O[C@H](CO)[C@@H](O)[C@@H](O)[C@@H]3O)cc(O)cc21 | 0.12 µg/mL (≈ 0.0611 µM) | – | – | 0.1 mg/kg | 0.06 µg/mL (≈ 0.0306 µM) | – | 0.12 µg/mL (≈ 0.0611 µM) | 0.12 µg/mL (≈ 0.0611 µM) | 0.06 µg/mL (≈ 0.0306 µM) | 0.12 µg/mL (≈ 0.0611 µM) | 112 mg/kg
CCNCCNC(=O)[C@H]1NC(=O)[C@H]2NC(=O)[C@H](NC(=O)[C@@H]3NC(=O)[C@H]4NC(=O)[C@@H](Cc5ccc(c(Cl)c5)Oc5cc3cc(c5O[C@@H]3O[C@@H](CO)[C@@H](O)[C@H](O)[C@@H]3NC(=O)CCCCCCC(C)C)Oc3ccc(cc3Cl)[C@H]2O[C@@H]2O[C@@H](CO)[C@@H](O)[C@H](O)[C@@H]2NC(C)=O)NC(=O)[C@H](N)c2ccc(O)c(c2)Oc2cc(O)cc4c2)c2ccc(O)c(c2)-c2c(O[C@H]3O[C@H](CO)[C@@H](O)[C@@H](O)[C@@H]3O)cc(O)cc21 | 0.12 µg/mL (≈ 0.0615 µM) | – | – | 0.18 mg/kg | 0.06 µg/mL (≈ 0.0308 µM) | – | 0.12 µg/mL (≈ 0.0615 µM) | 0.12 µg/mL (≈ 0.0615 µM) | 0.06 µg/mL (≈ 0.0308 µM) | 0.12 µg/mL (≈ 0.0615 µM) | 300 mg/kg
CC(=O)N[C@@H]1[C@H](O[C@@H]2c3ccc(c(Cl)c3)Oc3cc4cc(c3O[C@@H]3O[C@@H](CO)[C@@H](O)[C@H](O)[C@@H]3NC(=O)CCCCCCC(C)C)Oc3ccc(cc3Cl)C[C@H]3NC(=O)[C@H](N)c5ccc(O)c(c5)Oc5cc(O)cc(c5)[C@H](NC3=O)C(=O)N[C@H]4C(=O)N[C@H]3C(=O)N[C@@H]2C(=O)N[C@H](C(=O)NCCCN2CCOCC2)c2cc(O)cc(O[C@H]4O[C@H](CO)[C@@H](O)[C@@H](O)[C@@H]4O)c2-c2cc3ccc2O)O[C@@H](CO)[C@@H](O)[C@@H]1O | 0.06 µg/mL (≈ 0.0299 µM) | – | – | 0.18 mg/kg | 0.06 µg/mL (≈ 0.0299 µM) | – | 0.12 µg/mL (≈ 0.0598 µM) | 0.12 µg/mL (≈ 0.0598 µM) | 0.12 µg/mL (≈ 0.0598 µM) | 0.5 µg/mL (≈ 0.249 µM) | > 300 mg/kg
CC(=O)N[C@@H]1[C@H](O[C@@H]2c3ccc(c(Cl)c3)Oc3cc4cc(c3O[C@@H]3O[C@@H](CO)[C@@H](O)[C@H](O)[C@@H]3NC(=O)CCCCCCC(C)C)Oc3ccc(cc3Cl)C[C@H]3NC(=O)[C@H](N)c5ccc(O)c(c5)Oc5cc(O)cc(c5)[C@H](NC3=O)C(=O)N[C@H]4C(=O)N[C@H]3C(=O)N[C@@H]2C(=O)N[C@H](C(=O)NCCCCN)c2cc(O)cc(O[C@H]4O[C@H](CO)[C@@H](O)[C@@H](O)[C@@H]4O)c2-c2cc3ccc2O)O[C@@H](CO)[C@@H](O)[C@@H]1O | 0.12 µg/mL (≈ 0.0615 µM) | – | – | 0.07 mg/kg | 0.06 µg/mL (≈ 0.0308 µM) | – | 0.12 µg/mL (≈ 0.0615 µM) | 0.12 µg/mL (≈ 0.0615 µM) | 0.06 µg/mL (≈ 0.0308 µM) | 0.12 µg/mL (≈ 0.0615 µM) | 90 mg/kg
CNCCNC(=O)[C@H]1NC(=O)[C@H]2NC(=O)[C@H](NC(=O)[C@@H]3NC(=O)[C@H]4NC(=O)[C@@H](Cc5ccc(c(Cl)c5)Oc5cc3cc(c5O[C@@H]3O[C@@H](CO)[C@@H](O)[C@H](O)[C@@H]3NC(=O)CCCCCCC(C)C)Oc3ccc(cc3Cl)[C@H]2O[C@@H]2O[C@@H](CO)[C@@H](O)[C@H](O)[C@@H]2NC(C)=O)NC(=O)[C@H](N)c2ccc(O)c(c2)Oc2cc(O)cc4c2)c2ccc(O)c(c2)-c2c(O[C@H]3O[C@H](CO)[C@@H](O)[C@@H](O)[C@@H]3O)cc(O)cc21 | 0.12 µg/mL (≈ 0.062 µM) | – | – | 0.08 mg/kg | 0.06 µg/mL (≈ 0.031 µM) | – | 0.12 µg/mL (≈ 0.062 µM) | 0.12 µg/mL (≈ 0.062 µM) | 0.12 µg/mL (≈ 0.062 µM) | 0.12 µg/mL (≈ 0.062 µM) | 173 mg/kg
CNCCN(C)C(=O)[C@H]1NC(=O)[C@H]2NC(=O)[C@H](NC(=O)[C@@H]3NC(=O)[C@H]4NC(=O)[C@@H](Cc5ccc(c(Cl)c5)Oc5cc3cc(c5O[C@@H]3O[C@@H](CO)[C@@H](O)[C@H](O)[C@@H]3NC(=O)CCCCCCC(C)C)Oc3ccc(cc3Cl)[C@H]2O[C@@H]2O[C@@H](CO)[C@@H](O)[C@H](O)[C@@H]2NC(C)=O)NC(=O)[C@H](N)c2ccc(O)c(c2)Oc2cc(O)cc4c2)c2ccc(O)c(c2)-c2c(O[C@H]3O[C@H](CO)[C@@H](O)[C@@H](O)[C@@H]3O)cc(O)cc21 | 0.12 µg/mL (≈ 0.0615 µM) | – | – | 0.1 mg/kg | 0.06 µg/mL (≈ 0.0308 µM) | – | 0.12 µg/mL (≈ 0.0615 µM) | 0.12 µg/mL (≈ 0.0615 µM) | 0.06 µg/mL (≈ 0.0308 µM) | 1 µg/mL (≈ 0.513 µM) | 72 mg/kg
CC(=O)N[C@@H]1[C@H](O[C@@H]2c3ccc(c(Cl)c3)Oc3cc4cc(c3O[C@@H]3O[C@@H](CO)[C@@H](O)[C@H](O)[C@@H]3NC(=O)CCCCCCC(C)C)Oc3ccc(cc3Cl)C[C@H]3NC(=O)[C@H](N)c5ccc(O)c(c5)Oc5cc(O)cc(c5)[C@H](NC3=O)C(=O)N[C@H]4C(=O)N[C@H]3C(=O)N[C@@H]2C(=O)N[C@H](C(=O)NCCCCCN(C)C)c2cc(O)cc(O[C@H]4O[C@H](CO)[C@@H](O)[C@@H](O)[C@@H]4O)c2-c2cc3ccc2O)O[C@@H](CO)[C@@H](O)[C@@H]1O | 0.06 µg/mL (≈ 0.0301 µM) | – | – | 0.12 mg/kg | 0.06 µg/mL (≈ 0.0301 µM) | – | 0.12 µg/mL (≈ 0.0602 µM) | 0.12 µg/mL (≈ 0.0602 µM) | 0.12 µg/mL (≈ 0.0602 µM) | 0.5 µg/mL (≈ 0.251 µM) | 112 mg/kg
CC(=O)N[C@@H]1[C@H](O[C@@H]2c3ccc(c(Cl)c3)Oc3cc4cc(c3O[C@@H]3O[C@@H](CO)[C@@H](O)[C@H](O)[C@@H]3NC(=O)CCCCCCC(C)C)Oc3ccc(cc3Cl)C[C@H]3NC(=O)[C@H](N)c5ccc(O)c(c5)Oc5cc(O)cc(c5)[C@H](NC3=O)C(=O)N[C@H]4C(=O)N[C@H]3C(=O)N[C@@H]2C(=O)N[C@H](C(=O)NCCN)c2cc(O)cc(O[C@H]4O[C@H](CO)[C@@H](O)[C@@H](O)[C@@H]4O)c2-c2cc3ccc2O)O[C@@H](CO)[C@@H](O)[C@@H]1O | 0.12 µg/mL (≈ 0.0624 µM) | – | – | 0.18 mg/kg | 0.06 µg/mL (≈ 0.0312 µM) | – | 0.12 µg/mL (≈ 0.0624 µM) | 0.12 µg/mL (≈ 0.0624 µM) | 0.06 µg/mL (≈ 0.0312 µM) | 0.12 µg/mL (≈ 0.0624 µM) | 139 mg/kg
